SMILES strings stand for the structures. The source made the active and inactive calls. The rule behind the calls is not given here.

The test system of experiment [1] is Plasmodium falciparum. Nature of the experiment: Antimalarial activity against Plasmodium falciparum FCR3 after 72 hrs. The conditions noted are these: FCR3, 72 h. The class given is functional, organism-based. In a few lines: (§1)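 P. falciparum in continuous culture in 5% O+ erythrocytes, RPMI-1640 with 25 mM HEPES, 0.5% albumax, 2 mM L-glutamine, gentamicin; 37 °C, 5% CO2/5% O2/90% N2; sorbitol-synchronized. Ring stages seeded at 0.05% parasitemia, 1.5% hematocrit; 72 h with threefold serial dilutions from 100 µM. HRPII accumulation after freeze-thaw lysis read as percent of untreated controls; duplicates; IC50 from 72 h HRPII production.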

For experiment [2], the system named is Plasmodium falciparum. Put plainly: Antimalarial activity against Plasmodium falciparum 3D7 after 72 hrs. The class given is functional, organism-based. Particulars: 3D7, 72 h. In a few lines: as §1
A further experiment relates to MONO-MAC-6. Put plainly: Effect on cell viability in human MONO-MAC-6 cells at 100 uM after 24 hrs. Type of experiment: functional, cell-based. In a few lines:
(§2)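 Cell lines kept at 37 °C in RPMI 1640 with L-glutamine and 10% fetal calf serum under 5% humidified CO2. Cell suspension (25 cells/µL) exposed to 100 µM compound for 24 h (one cell cycle) at 37 °C. Viability by Trypan Blue dye uptake; duplicates.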

A further experiment concerns NALM-6. Nature of the experiment: Effect on cell viability in human NALM6 cells at 100 uM after 24 hrs. The class given is functional, cell-based. A digest of the protocol: as §2
Another experiment concerns Jurkat. Put plainly: Effect on cell viability in human Jurkat lymphoblastoid cells at 100 uM after 24 hrs. Type of experiment: functional, cell-based. In a few lines: as §2
Experiment [3] deals with T1, Aquaglyceroporin (Plasmodium falciparum) (UniProt Q8II36).
T1 sequence (whole entry): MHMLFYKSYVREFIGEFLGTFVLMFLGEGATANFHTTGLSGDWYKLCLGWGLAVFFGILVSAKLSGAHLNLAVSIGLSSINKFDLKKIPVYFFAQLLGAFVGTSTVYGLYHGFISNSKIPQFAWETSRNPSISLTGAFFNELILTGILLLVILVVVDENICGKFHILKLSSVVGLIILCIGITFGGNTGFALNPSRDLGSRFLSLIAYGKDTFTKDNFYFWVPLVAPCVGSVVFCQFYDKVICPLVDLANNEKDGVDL
Put plainly: Inhibition of Plasmodium falciparum AQP expressed in BY4742-deltafpsl cells at 100 uM after 48 hrs. Type of experiment: cell-based. In a few lines: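 BY4742Δfps1 yeast expressing PfAQP grown in 20 mM MES-buffered (pH 5.5) minimal YNB with 3% glucose, 0.1% proline, with or without 50 mM methylamine hydrochloride; compound at 100 µM, untreated cells as controls.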

As a reminder, the IC50 is the midpoint of a concentration-inhibition curve. For the compound `CCN1CCCC1CNCC(O)COCc1ccccc1` (stereo not drawn), the 50% inhibitory concentration (IC50) was 15.8 µM in the experiment on Plasmodium falciparum [1] and 32.5 µM in the experiment with Plasmodium falciparum [2].

As for `CCN(CC)CC(O)COCc1ccccc1` (stereo not drawn), in the experiment with Plasmodium falciparum [1], the IC50 was found to be 28.1 µM.

For the compound `CN(Cc1ccccc1)CC(O)CNCc1ccccc1` (stereo not drawn), the half-maximal inhibitory concentration (IC50) with Plasmodium falciparum [1] was 41.6 µM; in the experiment with Plasmodium falciparum [2] it was 15.4 µM.

For the compound `OC(CNCC1CCCO1)COCc1ccccc1` (stereo not drawn), in the experiment with Plasmodium falciparum [1], it took 7.7 µM to reach half-maximal inhibition (IC50).

In the case of `OC(CCl)CN1CCNCC1` (stereo not drawn), the result with MONO-MAC-6, in the experiment with NALM-6 and in the experiment on Jurkat was inactive. The results for the IC50 in the experiment with Plasmodium falciparum [1] and with Plasmodium falciparum [2] were 38.5 µM and 66 µM, respectively.

For the compound `OC(CNC1CCCC1)COCc1ccccc1` (stereo not drawn), the IC50 in the experiment on Plasmodium falciparum [1] was 10.3 µM; in the experiment on Plasmodium falciparum [2], 15.1 µM.

In the case of `OC(CNCC1CC1)COCc1ccccc1` (stereo not drawn), the outcome in experiment [3] was inactive. Also, 8.4 µM corresponded to half-maximal inhibition in the experiment with Plasmodium falciparum [1] (IC50).

As for `CN(Cc1ccccc1)CC(O)CN(C)Cc1ccccc1`, the figures for the half-maximal inhibitory concentration (IC50) in the experiment with Plasmodium falciparum [1] and in the experiment with Plasmodium falciparum [2] were 43.9 µM and 43.5 µM, respectively.

On to `OC(CNCc1ccccc1)COCc1ccccc1` (stereo not drawn), for which, in experiment [3], the result was inactive. Further, it took 12.5 µM to reach half-maximal inhibition in the experiment with Plasmodium falciparum [1] (IC50).

Take `OC(COCc1ccccc1)CN1CCNCC1` (stereo not drawn): the IC50 in the experiment on Plasmodium falciparum [1] is 12.5 µM.

For `CN(Cc1ccccc1)CC(O)CSCc1ccccc1` (stereo not drawn), the result in the experiment with MONO-MAC-6, with NALM-6 and in the experiment on Jurkat was inactive. Besides, the IC50 in the experiment with Plasmodium falciparum [1] turned out to be 16.3 µM; in the experiment with Plasmodium falciparum [2] it was 9.3 µM.

As for `OC(COCc1ccccc1)CN1CCCC1` (stereo not drawn), in the experiment on Plasmodium falciparum [1], the concentration for half-maximal inhibition (IC50) was found to be 20.2 µM.

Turning to `OC(CNc1ccccn1)COCc1ccccc1` (stereo not drawn), the IC50 in the experiment on Plasmodium falciparum [1] was determined as 31.1 µM.

Regarding `O[C@@H](CNC1CCCC1)COCc1ccccc1`, the IC50 in the experiment on Plasmodium falciparum [1] was 5.9 µM; with Plasmodium falciparum [2] it was 5.1 µM.

Turning to `CN(Cc1ccccc1)CC(O)CCl` (stereo not drawn), the outcome in the experiment on MONO-MAC-6, with NALM-6 and in the experiment with Jurkat was inactive. For the same compound, the concentration for half-maximal inhibition (IC50) in the experiment on Plasmodium falciparum [1] was determined as 31 µM; in the experiment on Plasmodium falciparum [2], 15.6 µM.

With `O[C@H](CNC1CCCC1)COCc1ccccc1`, the IC50 came out at 4.6 µM in the experiment on Plasmodium falciparum [1] and 3.9 µM with Plasmodium falciparum [2].

As for `CN(Cc1ccccc1)CC(O)COCc1ccccc1` (stereo not drawn), the outcome in experiment [3] was inactive. In addition, the half-maximal inhibitory concentration (IC50) in the experiment with Plasmodium falciparum [1] came out at 2 µM; in the experiment on Plasmodium falciparum [2], 47 µM.

Regarding `CCN(Cc1ccccc1)CC(O)CN(C)Cc1ccccc1` (stereo not drawn), the result (in the experiment with MONO-MAC-6; in the experiment with NALM-6; with Jurkat; in experiment [3]) was inactive. Moreover, the IC50 with Plasmodium falciparum [1] stood at 7.7 µM; in the experiment on Plasmodium falciparum [2], 3.7 µM.

`C=CCNCC(O)CCl` (stereo not drawn) yielded an IC50 with Plasmodium falciparum [1] of 23.8 µM.

The compound `OC(CNC1CCC1)COCc1ccccc1` (stereo not drawn) registered a concentration for half-maximal inhibition (IC50) with Plasmodium falciparum [1] of 15.2 µM.

In the experiment on Plasmodium falciparum [1], `CC(C)(C)NCC(O)COCc1ccccc1` (stereo not drawn) gave an IC50 of 12.7 µM.

In the case of `CCN(Cc1ccccc1)CC(O)COCc1ccccc1` (stereo not drawn), the outcome in experiment [3] was inactive. In the experiment with Plasmodium falciparum [1], this compound yielded an IC50 of 0.7 µM.

`OC(CNCCc1cccs1)COCc1ccccc1` (stereo not drawn) registered an IC50 with Plasmodium falciparum [1] of 1.2 µM.

On to `OC(CNCc1ccco1)COCc1ccccc1` (stereo not drawn), for which inhibition with Plasmodium falciparum [1] was half-maximal at 3.4 µM (IC50).

Turning to `OC(CNCc1cccs1)COCc1ccccc1` (stereo not drawn), the result (in the experiment on MONO-MAC-6; in the experiment on NALM-6; in the experiment with Jurkat; in experiment [3]) was inactive. Moreover, the IC50 in the experiment on Plasmodium falciparum [1] worked out at 5.8 µM; in the experiment with Plasmodium falciparum [2] it was 9.7 µM.

These data come from ChEMBL document CHEMBL1148739, “Microwave-assisted ring opening of epoxides: a general route to the synthesis of 1-aminopropan-2-ols with anti malaria parasite activities” (J Med Chem, 2007).
